Results collected from several papers.

| Structure (SMILES) | tested on | assay | test system | setting | measurement | value |
| --- | --- | --- | --- | --- | --- | --- |
| COc1ccccc1-c1cc(/C=C2\C(=O)Nc3ncc(Br)cc32)cc(Br)c1O | Trypanosoma brucei | parasite growth | – | – | EC50 | 2510 nM |
| N#Cc1ccc(/C=C/c2nc3ccncc3c(=O)n2-c2cccc(C(N)=O)c2)cc1 | Enterococcus faecium | microbial growth, broth dilution | NCTC7171 | – | MIC | > 128 µg/mL |
| COc1cccc(-n2ncc3c(N/N=C/c4ccc(C(=O)NCCN(C)C)cc4)ncnc32)c1 | Trypanosoma brucei | parasite growth | – | – | EC50 | 251 nM |
| Oc1nc(-c2ccc(C(F)(F)F)cc2)nc2c1CSCC2 | MB002 | cell growth or viability | – | 7 days | IC50 | > 10000 nM |
| NC(=O)c1cccc(-n2c(/C=C/c3ccc(F)cc3)nc3ccncc3c2=O)c1 | Enterococcus faecium | microbial growth, broth dilution | NCTC7171 | – | MIC | > 128 µg/mL |
| CC(=O)Nc1cccc(-n2c(=O)n(C3CC3)c(=O)c3c(Nc4ccc(I)cc4F)n(C)c(=O)c(C)c32)c1 | Calu-6 | cell growth or viability, resazurin | – | 390 pM, 72 h | viability | 89.4% |
| CC(C)C[C@H](NC(=O)[C@H](Cc1ccccc1)NC(=O)c1cnccn1)B(O)O | MB002 | cell growth or viability | – | 7 days | IC50 | 3.13 nM |
| Nc1ncc(-c2cccc(S(N)(=O)=O)c2)c2scc(-c3ccc(F)c(Cl)c3)c12 | Trypanosoma brucei | parasite growth | – | – | EC50 | 10000 nM |
| CO[C@H]1C[C@@H]2CC[C@@H](C)[C@@](O)(O2)C(=O)C(=O)N2CCCC[C@H]2C(=O)O[C@H]([C@H](C)C[C@@H]2CC[C@@H](O)[C@H](OC)C2)CC(=O)[C@H](C)/C=C(\C)[C@@H](O)[C@@H](OC)C(=O)[C@H](C)C[C@H](C)/C=C/C=C/C=C/1C | MB002 | cell growth or viability | – | 7 days | IC50 | 6.5 nM |
| C[C@@H]1[C@H](O)[C@@H](C)/C=C/C=C/C=C/C=C/C=C/C=C/C=C/[C@H](O[C@@H]2O[C@H](C)[C@@H](O)[C@H](N)[C@@H]2O)C[C@@H]2O[C@](O)(C[C@@H](O)C[C@@H](O)[C@H](O)CC[C@@H](O)C[C@@H](O)CC(=O)O[C@H]1C)C[C@H](O)[C@H]2C(=O)O | Candida albicans | microbial growth | ATCC90028 | – | IC50 | 0.32 µg/mL |
